STAT3 blocker – IL-6 driven STAT3 reporter inhibitors, primary screen, U3A cells, luciferase, luminescence, MLSCN library. IL-6 STAT3-luciferase reporter; host cell line lacks STAT1. actives 0.89% (n = 190,000). inhibition, % at 5.5 µM;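 active means inhibition above the mean inhibition across all screened compounds plus 3 SD, cut at about 44% in these data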;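 further: 0% = DMSO only wells and 100% = 100 µM nifuroxazide control wells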
STAT1 act-1 – STAT1 signaling activators, primary screen, cell-based, HTS, luciferase reporter; NIH 3T3 STAT1-luciferase reporter, IFN-gamma, luminescence; 100% = IFN-gamma alone, no compound; activation (% of control), % at 5.5 µM; actives 2.6% (n = 200,000);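 active means activation above the screen-wide mean activation plus 3 SD, cut at about 130% in these data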;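 further: raw ratio to IFN-gamma control signal so 100% means no change and 0% no light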
NF-kB expr up – activators of NF-kB expression in neurons, primary screen, cell-based, HTS. fold change at 12.5 µM. actives 1.6% (n = 190,000). human neuronal cells, NF-kB reporter expression; hits give high values. AID 1239, 2008; in the data active means fold change above about 3.3
APP 5'UTR act – activators of APP 5'UTR luciferase reporter, primary screen, SH-SY5Y cells; activation, % at 2 µM; SH-SY5Y APP 5'UTR luciferase reporter, luminescence; zero percent = DMSO vehicle wells; AID 1276, 2008; actives 1% (n = 190,000);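 active means activation above a set limit, based on mean plus 3 SD of controls, cut at about 140% in these data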
STAT3 act-1 – IL-6 driven STAT3 reporter potentiators, primary screen, U3A cells, luciferase, luminescence, MLSCN library; IL-6 STAT3-luciferase reporter; 100% = signal with IL-6 EC80 alone; activation (% of control), % at 5.6 µM; actives 0.91% (n = 190,000);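 active means activation above the screen-wide mean of compound activation plus 3 SD, cut at about 130% in these data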;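 further: 0% = background luminescence of wells with medium and substrate only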
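Test system: STAT3-luciferase reporter U3A cells; Detection: reporter luminescence signal; Times: 1 h compound pre-exposure, 6 h IL-6 stimulation, 37 °C; Benchmarks: IL-6-only high control; Also added: IL-6 stimulus at 33 ng/mL final.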
STAT1 inh – STAT1 signaling inhibitors, primary screen, cell-based, HTS, luciferase reporter; NIH 3T3 STAT1-luciferase reporter, IFN-gamma, luminescence; inhibition, % at 5.5 µM; actives 0.35% (n = 200,000); AID 920, 2007;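 active means inhibition above a set limit, the mean inhibition across all tested compounds plus 3 SD, cut at about 34% in these data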;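 further: 0% = IFN-gamma with DMSO and 100% = IFN-gamma with 300 µM nifuroxazide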
STAT3 act-2 – STAT3 reporter potentiators, retest of hits, confirmation, U3A cells, luciferase, luminescence | shares compounds with STAT3 act-1 | actives 64% (n = 1,200) | potentiation (% of control), % at 5.7 µM | IL-6 potentiation; U3A cells lack STAT1; 100 means same as IL-6 alone | AID 1267, 2008;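 active means percent activation of the STAT3 luciferase reporter above a set limit taken from the earlier primary screen, cut at about 130% in these data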;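 further: 0% = background signal of medium plus substrate and 100% = median of IL-6 with DMSO wells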
NFkB act STAT3ct – NF-kB reporter activators in human cells, counter-screen for STAT3 activator project | shares compounds with STAT3 act-1 | NF-kappaB reporter activation | activation (% of control), % at 5.7 µM | actives 11% (n = 1,200) | AID 1309, 2008; in the data active means activation above about 120%;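 further: reporter induced by TNF-alpha stimulation; 100% = median of stimulated DMSO wells and 0% = no signal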
STAT1 act-2 – STAT1 reporter activators, IFN-gamma induced, counter-screen for STAT3 activator project, cell-based, NIH 3T3, luciferase luminescence; shares compounds with STAT3 act-1; NIH 3T3 STAT1-luciferase reporter; activation (% of control), % at 5.7 µM; actives 13% (n = 1,200);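 active means activation above the solvent-only control well mean plus 3 SD, set per screening run, cut at about 120% in these data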;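 further: 100% = IFN-gamma with DMSO median signal so 100% means no change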
Numbers without * were called inactive; . = not tested or not shown. The list is not random: actives were taken first. Their share in the collection is about 5.1%.

SMILES | STAT3 blocker | STAT1 act-1 | NF-kB expr up | APP 5'UTR act | STAT3 act-1 | STAT1 inh | STAT3 act-2 | NFkB act STAT3ct | STAT1 act-2
CCOC(=O)C1=NN(C(C)=O)C2(CC(=O)N(c3cccc(C)c3)C2=O)C1 (stereo not drawn) | 2 | 96 | 1.2 | -10 | 101 | 5 | . | . | .
COCCn1nnnc1C(c1cc2cc(C)ccc2[nH]c1=O)N1CCc2ccccc21 (stereo not drawn) | -59 | 96 | 1 | . | 150* | 5 | 106 | 108 | 97
O=Cc1cn(CC(=O)Nc2ccc(F)cc2)c2ccccc12 | 13 | 86 | 1.1 | -20 | 90 | 14 | . | . | .
Cc1oc2cc(O)ccc2c(=O)c1N1C(=O)c2ccccc2C1=O | 3 | 105 | 1.3 | -4 | 100 | -5 | . | . | .
COc1ccc(CNC(=O)c2c(C)oc3c2C(=O)c2ccccc2C3=O)cc1 | -2 | 111 | 0.34 | -10 | 102 | -12 | . | . | .
COc1ccc(C(C)=O)c2c(O)cccc12 | -54 | 100 | 0.93 | -5 | 150* | 1 | 148* | 113 | 120
COc1ccc2oc(=O)c(/C(C)=N/Nc3nc(-c4cc(C)ccc4C)cs3)cc2c1 | -4 | 102 | 1 | -7 | 107 | -2 | . | . | .
CC(C)=CC(=O)Nc1nnc(C)s1 | 6 | 110 | 1.3 | 52 | 98 | -8 | . | . | .
CC1CCCN(C(=O)COc2ccc(-c3ccccc3)cc2)C1 (stereo not drawn) | 14 | 114 | 1.1 | 9 | 95 | -16 | . | . | .
COc1ccc(-n2c(Cc3cccn3C)nnc2SCC(=O)Nc2ccc(F)cc2)cc1 | -9 | 90 | 0.73 | 7 | 107 | 8 | . | . | .
CN(C)c1ccc(/C=N/NC(=O)C2CC2c2ccccc2)cc1 (stereo not drawn) | 12 | 103 | 0.95 | -10 | 96 | -5 | . | . | .
CCOC(=O)c1nc2ccccc2s1 | -50 | 120 | 2.3 | 17 | 146* | -22 | 147* | 116 | 134*
O=C(O)CCCCCN1C(=O)C(O)=C(C(=O)/C=C/c2ccccc2)C1c1ccccc1[N+](=O)[O-] (stereo not drawn) | -44 | 90 | 0.97 | 12 | 140* | 9 | 145* | 107 | 94
O=C(CCC1CCCN(C(=O)COc2ccccc2)C1)N1CCN(c2ccccn2)CC1 (stereo not drawn) | 10 | 90 | 0.87 | -12 | 96 | 9 | . | . | .
Cc1cc(C)c(C#N)c(SCc2nc3ccccc3[nH]2)n1 | -87 | 117 | 2.9 | 148* | 185* | -18 | 165* | 110 | 105
CNC(=O)c1cc2c(s1)CCCCCC2 | 6 | 100 | 1.1 | -7 | 98 | 0 | . | . | .
C(=C\c1nc(N2CCCC2)c2ccccc2n1)/c1ccccc1 | -3 | 107 | 1.2 | 27 | 99 | -8 | . | . | .
Cc1[nH]c2ccccc2c1CN1CCc2ccccc2C1 | -59 | 102 | 2.4 | -5 | 158* | -2 | 132 | 97 | 86
N#C/C(=C/c1ccccc1[N+](=O)[O-])c1nc(C2CC2)cs1 | -57 | 98 | 1.1 | 12 | 147* | 3 | 158* | 108 | 119
O=C(CN1CCCC1)Nc1ccc(-c2nc3cc(NC(=O)CN4CCCC4)ccc3o2)cc1 | -58 | 121 | 0.89 | 60 | 150* | -22 | 138* | 130* | 161*
Cc1nccc(-c2ccc(-n3cnc4ccccc43)cc2)n1 | -10 | 100 | 0.9 | . | 115 | 0 | . | . | .
COC(=O)c1cc2c(C)nn(-c3ccccc3)c2s1 | -61 | 91 | 1.6 | 11 | 158* | 10 | 139* | 107 | 112
c1ccc2c(c1)[nH]c1c(N3CCOCC3)ncnc12 | -41 | 81 | 0.69 | 4 | 140* | 21 | 134* | 94 | 73
Cc1coc(NC(=O)CSc2nc(-c3ccc(Cl)cc3)cc(C(F)(F)F)c2C#N)n1 | -37 | 100 | 1 | 20 | 138* | 0 | 130 | 105 | 103
Cc1ccc2nc3c(nc2c1)-c1ccccc1C3=O | -90 | 109 | 2 | 1 | 174* | -15 | 159* | 116 | 129*
SMILES | STAT3 blocker | STAT1 act-1 | NF-kB expr up | APP 5'UTR act | STAT3 act-1 | STAT1 inh | STAT3 act-2 | NFkB act STAT3ct | STAT1 act-2
Cn1c(=O)c(-c2ccccc2)nc2ccccc21 | -47 | 107 | 1.2 | 9 | 141* | -5 | 117 | 107 | 103
O=C(NC(Cc1c[nH]c2ccccc12)C(=O)O)c1ccccc1 (stereo not drawn) | -3 | 85 | 1.1 | -10 | 105 | 16 | . | . | .
COCCCNC(=O)c1cc2c(-c3ccc(Cl)cc3)nn(C)c2s1 | -50 | 100 | 0.77 | -4 | 151* | 0 | 143* | 105 | 96
Cc1ccccc1-n1nnnc1Sc1nnnn1-c1ccccc1 | 0 | 76 | 0.62 | -5 | 104 | 26 | . | . | .
O=C(c1cccnc1)N1CCc2ccccc21 | -66 | 101 | 0.92 | 8 | 159* | -1 | 140* | 102 | 95
CCOC(=O)c1cc2c(C)nn(-c3ccccc3)c2s1 | -54 | 112 | . | -5 | 148* | -13 | 131 | 105 | 110
C=CCc1ccc(OCCOCCN(C)C)c(OC)c1 | -15 | 96 | 1 | 1 | 114 | 3 | . | . | .
c1ccc(C(Cc2nc(-c3cccnc3)no2)c2ccccc2)cc1 | 12 | 98 | 0.92 | -7 | 95 | 2 | . | . | .
Cc1ccc(/C=N/NC(=O)Cc2c[nH]c3ccccc23)c(C)c1 | -41 | 99 | 1 | 9 | 142* | 1 | 130 | 101 | 91
COc1cccc(-c2nc(Oc3cccc(C)c3C)c3ccccc3n2)c1O | -50 | 90 | 0.99 | 13 | 140* | 11 | 136* | 98 | 95
O=C(NC1=NCCS1)c1sc2cc(Cl)cc(Cl)c2c1Cl | -2 | 98 | 1.2 | -9 | 104 | 2 | . | . | .
OCC1CCCN1C(=S)Nc1ccccc1 (stereo not drawn) | -2 | 108 | 1 | -8 | 106 | -9 | . | . | .
Cc1ccc(C(=O)NC2CCCCCC2)cc1N1CCCC1=O | -3 | 98 | 1.2 | 5 | 104 | 2 | . | . | .

Screening results from PubChem.
